In ChEMBL document CHEMBL1158399, “Synthesis, biological evaluation and molecular modeling of oxoisoaporphine and oxoaporphine derivatives as new dual inhibitors of acetylcholinesterase/butyrylcholinesterase” (Eur J Med Chem, 2009):

How the values were obtained:
[1] = Selectivity ratio of IC50 for equine serum BuChE to IC50 for electric eel AChE
Summary of the method: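 Modified Ellman assays with electric eel AChE and equine serum BuChE (enzyme stocks 2.0 units/mL). AChE substrate was acetylthiocholine chloride (0.01 M stock), in phosphate buffer pH 8.0 with DTNB (0.01 M stock), after 15 min inhibitor preincubation. A412 read over 1 min at 37 °C. IC50s are means ± SEM of three experiments; ratio = IC50(BuChE)/IC50(AChE).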

Cholinesterase = Cholinesterase (Equus caballus, UniProt P81908); assay: Inhibition of equine serum BuChE by Ellman's method
Cholinesterase, sequence (P81908 whole entry): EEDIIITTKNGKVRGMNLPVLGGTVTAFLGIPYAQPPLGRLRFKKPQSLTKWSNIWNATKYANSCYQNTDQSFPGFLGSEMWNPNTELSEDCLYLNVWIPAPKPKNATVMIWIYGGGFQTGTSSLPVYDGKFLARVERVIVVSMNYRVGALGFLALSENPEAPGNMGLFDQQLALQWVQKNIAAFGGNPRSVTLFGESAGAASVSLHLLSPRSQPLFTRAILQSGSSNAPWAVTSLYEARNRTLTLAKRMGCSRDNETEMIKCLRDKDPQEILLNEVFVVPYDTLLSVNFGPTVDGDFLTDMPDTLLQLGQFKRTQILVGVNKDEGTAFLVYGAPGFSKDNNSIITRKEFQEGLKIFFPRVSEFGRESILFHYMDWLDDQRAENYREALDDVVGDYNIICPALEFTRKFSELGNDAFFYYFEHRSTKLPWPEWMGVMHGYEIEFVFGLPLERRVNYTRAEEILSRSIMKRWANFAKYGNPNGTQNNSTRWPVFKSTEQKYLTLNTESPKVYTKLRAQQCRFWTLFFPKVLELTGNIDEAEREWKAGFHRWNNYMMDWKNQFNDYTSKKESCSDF
Summary of the method: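 Modified Ellman assay with equine serum BuChE (enzyme stock 2.0 units/mL), run the same way as the AChE assay. Phosphate buffer pH 8.0 with DTNB (0.01 M stock). Inhibitor incubated 15 min with enzyme, buffer and DTNB before substrate was added. Absorbance rise at 412 nm read over 1 min at 37 °C. IC50 given as mean ± SEM of three experiments.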

Acetylcholinesterase [2] = biological target: T1, Acetylcholinesterase (Electrophorus electricus, UniProt O42275); assay: Inhibition of electric eel AChE by Ellman's method
T1 sequence (O42275 whole entry): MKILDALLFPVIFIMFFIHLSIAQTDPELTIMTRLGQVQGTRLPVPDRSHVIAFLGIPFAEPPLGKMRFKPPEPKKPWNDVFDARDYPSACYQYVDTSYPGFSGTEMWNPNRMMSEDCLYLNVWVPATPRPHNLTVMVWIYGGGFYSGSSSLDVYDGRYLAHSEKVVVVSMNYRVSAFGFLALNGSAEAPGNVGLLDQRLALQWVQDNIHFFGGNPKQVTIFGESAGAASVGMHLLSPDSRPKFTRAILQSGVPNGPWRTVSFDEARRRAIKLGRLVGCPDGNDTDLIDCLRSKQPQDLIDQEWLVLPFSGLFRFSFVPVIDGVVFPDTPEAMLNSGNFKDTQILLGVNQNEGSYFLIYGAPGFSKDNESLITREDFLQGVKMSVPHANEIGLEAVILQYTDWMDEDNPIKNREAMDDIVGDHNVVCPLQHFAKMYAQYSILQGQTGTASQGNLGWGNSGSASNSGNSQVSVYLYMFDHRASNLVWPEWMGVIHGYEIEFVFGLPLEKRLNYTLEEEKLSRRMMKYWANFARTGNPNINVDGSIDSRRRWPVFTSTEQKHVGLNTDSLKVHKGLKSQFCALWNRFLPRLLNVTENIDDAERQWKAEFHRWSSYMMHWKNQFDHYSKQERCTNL

Acetylcholinesterase [3] = biological target: T1, Acetylcholinesterase; assay: Inhibition of electric eel AChE by LB plot

Work on C[N+](C)(C)CCCNC(=O)c1cnc2c3c(cccc13)-c1ccccc1C2=O yielded a Ratio IC50 [1] of 1, an IC50 (Cholinesterase) of 2.71 µM and an IC50 (Acetylcholinesterase [2]) of 3.16 µM.
Work on C[N+](C)(C)CCC(=O)Nc1ccc2c(c1)C(=O)c1cccc3ccnc-2c13 yielded a Ratio IC50 [1] of 590 and an IC50 (Cholinesterase) of 2.82 µM.
C[N+](C)(C)CCNC(=O)c1cnc2c3c(cccc13)-c1ccccc1C2=O showed a Ratio IC50 [1] of 1, an IC50 (Cholinesterase) of 5.03 µM and an IC50 (Acetylcholinesterase [2]) of 3.32 µM.
In the case of C[N+]1(CCCNC(=O)c2cnc3c4c(cccc24)-c2ccccc2C3=O)CCCCC1, the Ratio IC50 [1] is reported as 57, the IC50 (Cholinesterase) is reported as 6.24 µM and the IC50 (Acetylcholinesterase [2]) is reported as 0.11 µM. It also gave a Ki (Acetylcholinesterase [3]) of 0.11 µM.
With C[N+]1(CCNC(=O)c2cnc3c4c(cccc24)-c2ccccc2C3=O)CCOCC1 the Ratio IC50 [1] was 9, the IC50 (Cholinesterase) was 11.7 µM and the IC50 (Acetylcholinesterase [2]) was 1.24 µM.
In the case of CC[N+](C)(CC)CCC(=O)Nc1ccc2c(c1)C(=O)c1cccc3ccnc-2c13, the Ratio IC50 [1] is reported as 1980, the IC50 (Cholinesterase) is reported as 5.19 µM and the IC50 (Acetylcholinesterase [2]) is reported as 0.00262 µM.
O=C(NCCO)c1cnc2c3c(cccc13)-c1ccccc1C2=O showed a Ratio IC50 [1] of 4, an IC50 (Cholinesterase) of 68.7 µM and an IC50 (Acetylcholinesterase [2]) of 18 µM.
Compound C[N+]1(CCC(=O)Nc2ccc3c(c2)C(=O)c2cccc4ccnc-3c24)CCCCC1 has a Ratio IC50 [1] of 1250, an IC50 (Cholinesterase) of 0.6 µM and an IC50 (Acetylcholinesterase [2]) of 0.00048 µM. The Ki (Acetylcholinesterase [3]) was 0.00031 µM.
CC[N+](C)(CC)CCCNC(=O)c1cnc2c3c(cccc13)-c1ccccc1C2=O gave a Ratio IC50 [1] of 15, an IC50 (Cholinesterase) of 9.72 µM and an IC50 (Acetylcholinesterase [2]) of 0.65 µM.
Work on C[N+]1(CCCNC(=O)c2cnc3c4c(cccc24)-c2ccccc2C3=O)CCOCC1 yielded a Ratio IC50 [1] of 4, an IC50 (Cholinesterase) of 4.75 µM and an IC50 (Acetylcholinesterase [2]) of 1.05 µM.
For O=C(NCCCO)c1cnc2c3c(cccc13)-c1ccccc1C2=O, the Ratio IC50 [1] was 4, the IC50 (Cholinesterase) was 53.3 µM and the IC50 (Acetylcholinesterase [2]) was 12.2 µM.
For O=C1c2ccccc2-c2cccc3ccnc1c23, the Ratio IC50 [1] was 0.4, the IC50 (Cholinesterase) was 4.01 µM and the IC50 (Acetylcholinesterase [2]) was 10.6 µM. It also gave a Ki (Acetylcholinesterase [3]) of 14.6 µM.
CC[N+](C)(CC)CCNC(=O)c1cnc2c3c(cccc13)-c1ccccc1C2=O gave a Ratio IC50 [1] of 5, an IC50 (Cholinesterase) of 8.14 µM and an IC50 (Acetylcholinesterase [2]) of 1.71 µM.
Compound C[N+]1(CCNC(=O)c2cnc3c4c(cccc24)-c2ccccc2C3=O)CCCCC1 has a Ratio IC50 [1] of 16, an IC50 (Cholinesterase) of 6.76 µM and an IC50 (Acetylcholinesterase [2]) of 0.35 µM.
Work on Nc1ccc2c(c1)C(=O)c1cccc3ccnc-2c13 yielded an IC50 (Cholinesterase) of over 100 µM and a Ki (Acetylcholinesterase [3]) of 3.86 µM.
